Reference: ChEMBL document CHEMBL1141798, “Antitubercular constituents from the stem wood of Cinnamomum kotoense” (2005)
Values after ≈ are worked out from the molar mass of the structure shown.

Tested on: Mycobacterium tuberculosis
Assay: Antitubercular activity against Mycobacterium tuberculosis 90-221387
Format: functional
Outline: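 Agar proportion method on Middlebrook 7H10 with OADC; compounds serially diluted into molten agar (50-56 °C) to final 100 to 0.8 µg/mL. Inoculum from colonies in 7H9 broth, adjusted to McFarland no. 1, diluted 10-2; 33 µL spotted per quadrant. Incubated 35 °C, 10% CO2, 2 weeks; MIC = lowest concentration completely inhibiting growth.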

SMILES	MIC [µM]
O=C(O)c1ccc(O)c(O)c1 [PROTOCATECHUIC ACID]	649 (≈ 100 µg/mL)
O=C(O)c1ccccc1 [BENZOIC ACID]	328 (≈ 40 µg/mL)
CCCCCCCCCCCCCCCCCCCCCCCCCCCC(O)O [KOTODIOL]	117 (≈ 50.1 µg/mL)
C=C1OC(=O)/C(=C/CCCCCCCCCCCCC)[C@@H]1O [ISOOBTUSILACTONE A]	22.5 (≈ 6.93 µg/mL)
CC(=O)c1ccc(C)o1	323 (≈ 40 µg/mL)
COc1cc([C@H]2OC[C@H]3[C@@H]2CO[C@@H]3c2cc(OC)c(O)c(OC)c2)cc(OC)c1O (racemic) [SYRINGARESINOL]	239 (≈ 100 µg/mL)
CCCCCCCCCCCCC/C=C1/C(=O)O[C@@]2(C)O[C@H](CCCCCCCCCCCCC)O[C@@H]12 [KOTOLACTONE A]	40.1 (≈ 20.9 µg/mL)
COc1cc(C=O)cc(OC)c1O [SYRINGALDEHYDE]	137 (≈ 25 µg/mL)
C#CCCCCCCCCC/C=C1/C(=O)O[C@@H](C)[C@H]1O [LINCOMOLIDE B]	10.2 (≈ 2.83 µg/mL)
CCCCCCCCCCCC(=O)O [DODECANOATE]	62.5 (≈ 12.5 µg/mL)
O=Cc1ccc(O)cc1 [4-HYDROXYBENZALDEHYDE]	369 (≈ 45 µg/mL)
COc1cc(OC)c2c(c1)O[C@H](c1ccc(O)c(OC)c1)[C@H](O)C2	151 (≈ 50.1 µg/mL)
CO[C@H]1/C=C/O[C@@]2(C)Oc3c(C)c(O)c4c(O)c(c(/C=N/N5CCN(C)CC5)c(O)c4c3C2=O)NC(=O)/C(C)=C\C=C\[C@H](C)[C@H](O)[C@@H](C)[C@@H](O)[C@@H](C)[C@H](OC(C)=O)[C@@H]1C [RIFAMPIN]	0.24 (≈ 0.198 µg/mL)
COc1cc(C=O)ccc1O [VANILLIN]	82.2 (≈ 12.5 µg/mL)
